In publication PMC2761715 (Molecular cancer therapeutics, 2009):

Columns and labels:
Type in all cases: cell-based
[1] = tested on: LC3; experiment: LC3-I to LC3-II conversion, western blot
In short: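 H929 or 8226 cells exposed 4 h to test peptide or scrambled peptide (50 µg/ml H929; 100 µg/ml 8226) or 100 uM tunicamycin; NAC arm: H929 at 4 × 10^5 cells/ml, 10 mM NAC 30 min then 50 µg/ml for 4 h. Lysed on ice in NP-40/Tris pH 7.6 buffer with protease/phosphatase inhibitors; 10 µg protein, 8% SDS-PAGE, PVDF blot for LC3-I/II.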

[2] = tested on: 8226 cells; experiment: Cell death analysis, annexin V, FACS; conditions: addition of 3-MA, supplemental data S5
[3] = tested on: H929 cells; experiment: Mitochondrial membrane potential; conditions: H929, NAC 10 mM 30 min, then HYD1 50 µg/ml 4 hrs; Figure 5C
In short: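 H929 cells (4 × 10^5 cells/ml) pretreated 30 min with 10 mM NAC, then test compound 50 µg/ml for a further 4 h. Cells stained 15 min with 15 nM DiOC6, PBS-washed and resuspended, then loss of Δψm measured by flow cytometry; n=9.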

[4] = tested on: H929 cells; experiment: Reactive oxygen species; conditions: NAC 10 mM; supplementary data S7
[5] = tested on: H929 cells; experiment: Neutral comet assay; conditions: H929, 6 hours, 50 ug/ml HYD1 or HYDS or 50 ng/ml TRAIL, n=150; Figure 3D
In short: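 Neutral comet assay on H929 cells given 50 µg/ml test peptide, scrambled peptide, or 50 ng/ml TRAIL (positive control) for 6 h. 5,000 cells pelleted, taken up in PBS agar, layered onto frosted slides and run under neutral conditions. Comet moments measured from 50 images per treatment by CCD camera; n=150.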

In the case of Tunicamycin, the “conversion of LC3-I to LC3-II” value ([1]; 4 hour treatment, 50 µg/ml HYD1 for H929, 100 ug/ml for 8226, 100 uM tunicamycin) is reported as “increased conversion of LC3-I to LC3-II”.

In the case of `Cn1cnc(N)c2ncnc1-2` [3-MA, 3-Methyladenine], the “sensitization to HYD1 induced cell death” value [2] is reported as “sensitized 8226 cells to HYD1 induced cell death”.

With `CC(=O)N[C@@H](CS)C(=O)O` [NAC, N-acetyl-L-cysteine] the “reversal of HYD1-induced loss in Δψm by NAC” value [3] was “not reversed by pretreatment with NAC”, the “reversal of HYD1-induced increase in LC3-II by NAC” value ([1]; H929, NAC 10 mM 30 min, then HYD1 50 µg/ml 4 hrs, Figure 5D) was “completely reversed” and the “inhibition of ROS production by NAC” value [4] was “effective in inhibiting the production of ROS”.

In the case of TRAIL, the “comet moments (double stranded DNA breaks)” value [5] is reported as “significant increase in comet moments”.
